PubChem BioAssay
The source made the active and inactive calls.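 Rule for the calls, unless noted: active = fluorescence slope higher than the sample average by over 3 SD (cut at about -0.22 in these data, passing the limit was not always enough); inactive = the rest.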

Legend:
[1] = inhibitors of TNFa-induced NFkB p65 translocation, primary screen, imaging, HUVEC, MLSMR starter and 10KST1 sets (AID 438;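 active = inhibition above 20% together with a positive visual image hit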;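 note: compound added about 3h40 before a 20 min TNFalpha stimulation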;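 for inhibition: signal is the nuclear over cytoplasmic p65 intensity ratio per well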); conditions: HUVEC TNFa-induced p65 nuclear translocation; cell count: measured here: nuclei count (cytotoxicity indicator), at 2.08 µM; inhibition: at 2 µM, stronger effect = higher value, 0% TNFa-plus-vehicle, 100% no-TNFa wells
[2] = endothelial E-selectin expression blockers – imaging, HUVEC, immunofluorescence, MLSMR starter and 10KST1 sets, primary screen (AID 487;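 active = visually confirmed hit in the image check and inhibition above 20%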;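 for inhibition: signal is fraction of cell area covered by stained E-selectin grains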;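 for nuclei count: 100% = median nuclei count of all wells on the same plate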); conditions: HUVEC TNFalpha-induced E-selectin immunofluorescence imaging, at 2 µM; inhibition: stronger effect = higher value; nuclei count: measured here: cell number, toxicity
[3] = Primary imaging screen for DUSP6 inhibitors that restore phospho-Erk in transfected HeLa cells, chemical complementation (AID 609;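 active = compounds giving at least 50% inhibition in the cell-based MKP-3 phosphatase rescue imaging test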;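 for inhibition: phospho-Erk level distribution per well compared with pooled transfected vehicle control wells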); conditions: HeLa MKP-3 transfected, phospho-Erk imaging KS statistic, at 10 µM, cells stimulated with TPA for 15 min
[4] = molecular target: Dual specificity protein phosphatase 6 (Homo sapiens) (UniProt Q16828); test: as above; conditions: HeLa MKP-3 transfected, phospho-Erk imaging KS statistic; at 10 µM; stronger effect = higher value; cells stimulated with TPA for 15 min
[5] = molecular target: Voltage-gated potassium channel subunit beta-2 (Rattus norvegicus) (UniProt P62483); test: inhibitors of rat Kvbeta2 reductase activity – biochemical, NADPH fluorescence, primary screen (AID 622); conditions: recombinant KvBeta, 4-cyanobenzaldehyde reduction, at 10 µM, stronger effect = higher value;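 note: slope of raw intensity against log time taken from 70 to 1610 s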
[6] = molecular target: Voltage-gated potassium channel subunit beta-2 (Rattus norvegicus) (UniProt P62483); test: enhancers of rat Kvbeta2 NADPH turnover – biochemical, NADPH fluorescence, primary screen (AID 623;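 active = NADPH fluorescence slope more negative than the mean of all samples by about 3 SD, 99.7% confidence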;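 note: fluorescence intensity change per second fitted from 20 to 320 s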); conditions: Recombinant KvBeta, NADPH fluorescence decrease slope, 10 min; at 10 µM; stronger effect = lower value
[7] = molecular target: Muscarinic acetylcholine receptor M4 (Homo sapiens) (UniProt P08173); test: M4-linked GIRK flux change, two-sided – cell-based, HEK293 M4/GIRK, thallium flux, BTC-AM, M4 allosteric agonist project, primary screen (AID 625;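 active = fluorescence slope after compound addition differing from the mean of all tested samples at 99.7% confidence, mostly higher but some lower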;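 note: thallium influx through GIRK channels coupled to M4 in HEK293 cells with BTC-AM dye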); conditions: at 10 µM, actives lie on both sides
How it was run: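 Material: M4/GIRK1/GIRK2 stable HEK293 cell line. Medium: pH 7.3 thallium assay buffer. Dosing: single compound concentration, 10 µM final. Schedule: 1 h dye loading, 2 min kinetic read. Measured by: kinetic fluorescence with BTC-AM dye. Read-out: post-addition slope, 15–24 s, of baseline-normalized fluorescence. Benchmarks: carbachol and DMSO controls.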

[8] = inhibitors of larval lipid processing in zebrafish, primary screen, whole organism, PED6 fluorescence, gall bladder and intestine (AID 686;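 active = a full or partial loss of lipid-probe fluorescence in the fish gall bladder, intestine or both, judged by eye; inactive = no fluorescence loss, or compound toxic to the fish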;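 note: larvae 5 to 7 days old with five fish per well; signal comes from phospholipase A2 cleavage of quenched PED6 carried via bile; overnight exposure to compound and PED6 before scoring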); conditions: Zebrafish larvae PED6 lipid processing, fluorescence scoring; screened at 20 µM (by protocol)
How it was run: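 System: live zebrafish larvae aged 5-7 days, whole organism; measure: graded gall bladder and intestinal fluorescence inhibition per well; incubation: overnight exposure; reagent: ingested quenched lipid PED6 at 100 nM; signal: By-eye fluorescence microscopy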

[9] = loss of swimming-algae plug formation – whole organism, Chlamydomonas reinhardtii, WT vs cilia-less mutant, absorbance, 96-well, primary screen (AID 463189;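 active = inhibition at or above 50% relative to wild type and mutant plate controls; inactive = inhibition below 50%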;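 note: 0% = wild type cc124 cells in DMSO and 100% = ciliumless bld1 mutant cells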); conditions: Chlamydomonas reinhardtii gravitaxis, OD600 absorbance, 2 days; at 10 µM; stronger effect = higher value
[10] = measured here: cell density z-score
[11] = measured here: nuclear c-Myc green intensity z-score
[12] = measured here: nuclear pErk red intensity z-score, stronger effect = higher value

Sequence of Dual specificity protein phosphatase 6 (Homo sapiens) (Q16828 whole entry, looked up): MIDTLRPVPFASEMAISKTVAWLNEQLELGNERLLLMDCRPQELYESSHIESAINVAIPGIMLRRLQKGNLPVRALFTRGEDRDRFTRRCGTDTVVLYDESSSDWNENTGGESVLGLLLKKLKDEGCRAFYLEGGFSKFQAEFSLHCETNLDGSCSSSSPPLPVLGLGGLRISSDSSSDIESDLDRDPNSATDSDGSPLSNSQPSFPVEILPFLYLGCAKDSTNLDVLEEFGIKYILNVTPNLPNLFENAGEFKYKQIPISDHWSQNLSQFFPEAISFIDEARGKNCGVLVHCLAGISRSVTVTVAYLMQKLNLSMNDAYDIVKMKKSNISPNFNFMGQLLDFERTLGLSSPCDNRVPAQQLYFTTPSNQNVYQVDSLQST
Sequence of Voltage-gated potassium channel subunit beta-2 (Rattus norvegicus) (P62483 whole entry, looked up): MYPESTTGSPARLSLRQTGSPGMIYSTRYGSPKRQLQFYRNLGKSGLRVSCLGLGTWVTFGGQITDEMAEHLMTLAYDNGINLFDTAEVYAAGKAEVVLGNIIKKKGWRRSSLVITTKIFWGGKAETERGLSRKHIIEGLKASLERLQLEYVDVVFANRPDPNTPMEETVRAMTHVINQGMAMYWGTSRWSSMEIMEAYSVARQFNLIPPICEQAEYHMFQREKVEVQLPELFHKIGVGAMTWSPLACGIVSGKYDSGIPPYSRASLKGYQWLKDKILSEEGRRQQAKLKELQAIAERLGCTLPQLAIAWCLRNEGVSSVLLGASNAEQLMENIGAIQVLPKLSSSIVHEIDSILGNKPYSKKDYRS
Sequence of Muscarinic acetylcholine receptor M4 (Homo sapiens) (P08173 whole entry, looked up): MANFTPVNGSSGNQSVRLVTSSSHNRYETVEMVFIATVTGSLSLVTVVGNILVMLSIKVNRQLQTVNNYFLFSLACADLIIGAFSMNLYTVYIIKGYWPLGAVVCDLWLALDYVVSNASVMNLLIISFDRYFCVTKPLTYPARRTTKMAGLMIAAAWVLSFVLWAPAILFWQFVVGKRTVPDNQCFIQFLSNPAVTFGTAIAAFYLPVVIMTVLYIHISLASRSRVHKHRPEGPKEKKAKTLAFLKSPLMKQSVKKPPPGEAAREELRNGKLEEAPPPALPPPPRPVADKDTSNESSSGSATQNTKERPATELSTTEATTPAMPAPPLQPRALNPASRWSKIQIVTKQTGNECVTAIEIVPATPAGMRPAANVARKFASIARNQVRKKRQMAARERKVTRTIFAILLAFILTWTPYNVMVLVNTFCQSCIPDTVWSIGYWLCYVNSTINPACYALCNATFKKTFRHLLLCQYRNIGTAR

Structure (SMILES)	cell count [1]	inhibition [1]	inhibition [2]	nuclei count [2] [%]	z-score [3, 10]	z-score [3, 11]	z-score [3, 12]	inhibition [4]	fluorescence slope [5]	NADPH fluorescence slope [6]	fluorescence slope [7]	outcome [8]	inhibition [9]
CN(CCOC(=O)c1ccc2c(c1)OCCO2)Cc1ccccc1	661	-16.5% (inactive)	-9.5% (inactive)	184	0.691	-0.671	1.4	5.35% (inactive)	-0.472 (inactive)	-0.000111 (inactive)	0.00763 (inactive)	inactive	69.7% (active)
O=S(=O)(c1ccccc1)N(CC(O)CN1CCCCC1)c1ccccc1 (stereo not drawn)	596	-4.6% (inactive)	36.6% (inactive)	84.8	-0.887	0.0372	0.232	5.42% (inactive)	-0.342 (inactive)	-2.3e-05 (inactive)	0.00483 (inactive)	inactive	26.5% (inactive)
COC(=O)c1ccc(Cn2c(O)c(N=O)c3ccccc32)o1	485	2% (inactive)	-36.4% (inactive)	122	-2.02	0.422	-1.72	7.42% (inactive)	-0.493 (inactive)	-7e-05 (inactive)	0.00432 (inactive)	inactive	-9.22% (inactive)
COc1ccc(/C(O)=C2\C(=O)C(=O)N(Cc3ccco3)C2c2cc(OC)ccc2OC)cc1 (stereo not drawn)	613	-13.1% (inactive)	-6% (inactive)	161	0.378	-0.392	-0.39	5.42% (inactive)	-0.452 (inactive)	-1.6e-05 (inactive)	0.00573 (inactive)	inactive	-2.62% (inactive)
CC(C)(C)C1=Nn2c(nnc2C2CCCCC2)SC1	802	-5.9% (inactive)	-150% (inactive)	189	0.781	1.46	0.611	2.46% (inactive)	-0.452 (inactive)	-7.5e-05 (inactive)	0.00451 (inactive)	inactive	3.81% (inactive)
CCOC(=O)NC1(C(F)(F)F)C(=O)NC(C)=C1C#N (stereo not drawn)	377	3.7% (inactive)	5.5% (inactive)	129	-0.0977	-0.0162	0.321	3.42% (inactive)	-0.427 (inactive)	-0.000119 (inactive)	0.00503 (inactive)	inactive	23.5% (inactive)
Cc1nc(SCC(=O)Nc2ccc3c(c2)OCO3)c(C#N)c2c1CCCC2	490	1.3% (inactive)	-215% (inactive)	145	-0.268	-1.41	0.298	9.37% (inactive)	-0.472 (inactive)	-4e-05 (inactive)	0.00555 (inactive)	inactive	19.8% (inactive)
CCNC(=O)COn1c(SCC(=O)NCC)nc2ccccc2c1=O	763	2.9% (inactive)	10% (inactive)	174	0.564	0.056	0.704	-4.7% (inactive)	-0.443 (inactive)	-4.1e-05 (inactive)	0.00588 (inactive)	inactive	-4.94% (inactive)
CCN(CC)C(=O)C1CCN(c2ncnc3c2cnn3-c2ccc(C)cc2C)CC1	622	-8.2% (inactive)	-52.3% (inactive)	178	1.38	-1.28	0.399	11.4% (inactive)	-0.416 (inactive)	-4.9e-05 (inactive)	0.00727 (inactive)	inactive	27.9% (inactive)
O=C1c2ccccc2C(=O)N1CC1c2ccccc2CCN1C(=O)N1CCOCC1 (stereo not drawn)	775	-4.1% (inactive)	-16.4% (inactive)	202	0.51	1.63	0.969	1.98% (inactive)	-0.485 (inactive)	-4.9e-05 (inactive)	0.0053 (inactive)	inactive	-3.71% (inactive)
Cc1ccccc1COc1ccc(/C(O)=C2/C(=O)C(=O)N(CCCn3ccnc3)C2c2ccco2)cc1 (stereo not drawn)	642	-2.1% (inactive)	-23.1% (inactive)	171	-1.5	-0.323	2.13	9.37% (inactive)	-0.48 (inactive)	-0.00012 (inactive)	0.00521 (inactive)	inactive	13.6% (inactive)
COc1ccc(C(=O)c2oc3nc(C)cc(C)c3c2N)cc1	400	3.1% (inactive)	7.4% (inactive)	117	1.15	-1.17	-0.769	19.4% (inactive)	-0.379 (inactive)	-2e-05 (inactive)	0.00438 (inactive)	inactive	23.4% (inactive)
O=C(NCCN1CCOCC1)c1ccc(=O)oc1	515	-7.5% (inactive)	70.5% (active)	102	0.12	1.12	0.0878	4.37% (inactive)	-0.481 (inactive)	-8.3e-05 (inactive)	0.0085 (inactive)	inactive	-15.9% (inactive)
C=CCN=C(C)C1=C(O)CCC1=O	637	3.3% (inactive)	-33.6% (inactive)	116	-0.646	0.913	-0.284	-2.09% (inactive)	-0.445 (inactive)	-6.8e-05 (inactive)	0.0054 (inactive)	inactive	11.3% (inactive)
CC1(C)Cc2c(c(N3CCOCC3)nc3sc4c(=O)[nH]cnc4c23)CS1	493	-5.7% (inactive)	10.3% (inactive)	100	-0.312	0.705	1.1	7.93% (inactive)	-0.44 (inactive)	-1.9e-05 (inactive)	0.00568 (inactive)	inactive	28.7% (inactive)
CN(CCNC(=O)c1ccc(/C=N/O)nc1)Cc1ccccc1	620	-9.1% (inactive)	-41% (inactive)	182	-0.419	-0.398	-0.0227	1.63% (inactive)	-0.479 (inactive)	-5.2e-05 (inactive)	0.00471 (inactive)	inactive	1.08% (inactive)
